# HUVEC inhibit: blocks proliferation of human endothelial cells | HUVEC proliferation, CellTiter-Glo luminescence, 72 h; stronger effect = lower value | viability, % at 10 µM (by protocol) | 86,000 compounds, 1.1% hits | AID 648;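 active = viability at or below 30%; inactive = viability above 30%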;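 note: 100% = median luminescence of DMSO-only cell control wells on each plate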
# PTEN del growth: suppresses growth of cells with PTEN deletion; HCT116 PTEN-null viability, CellTiter-Glo, 60 h; stronger effect = lower value; viability, % at 10 µM; 140,000 compounds, 1.2% hits; AID 827;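 active = viability at or below a set limit, 4 SD under the median of all tested compounds, cut at about 3.7% in these data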;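 note: PTEN knockout HCT116 line with beta catenin targeted HCT116 as companion control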
# H69AR growth 86K: growth inhibitors of human H69AR lung tumor cells; viability, % at 10 µM; H69AR lung tumor viability, ATP luminescence, 72 h; stronger effect = lower value; 85,000 compounds, 6% hits; AID 598;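 active = viability at or below 40%; inactive = viability above 40%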;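 note: multidrug resistant small cell line overexpressing MRP-1 efflux transporter; 100% = mean luminescence of untreated control wells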
# Fibroblast inh: blocks proliferation of human lung fibroblasts; 85,000 compounds, 1.1% hits; viability, % at 10 µM; AID 719; LL 47 human lung fibroblast viability, ATP luminescence; stronger effect = lower value;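 active = viability at or below 50% in the single dose screen; inactive = viability above 50%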;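 note: compound exposure lasted 72 h before the ATP readout; 100% = median luminescence of untreated cell-only wells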
#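 Times – overnight cell rest, 72 h compound treatment at 37 °C · Test system – human lung fibroblast line LL 47, low passage · Amount – 1,150 cells in each well · Controls – cell-only wells, no compound · Doses – 0.1% DMSO in all compound wells · Measured by – CellTiter-Glo luminescence · Buffer or medium – IMEM plus 15% FBS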
# HCT116 bCat-KO: beta-catenin-lacking colon tumor cell growth suppression; HCT116 beta-catenin knockout viability, CellTiter-Glo, 60 h; stronger effect = lower value; viability, % at 10 µM; 140,000 compounds, 1.5% hits; AID 818;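 active = viability at or under a set limit, the compound median less 4 SD, cut at about 6% in these data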;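 note: 0% = Hyamine 1622 control at 20 µM and 100% = untreated cell control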
# Active calls of the source: *; x = no result given. Many of the other results were omitted from the sample, so hits are more common in it than they were.
SMILES,HUVEC inhibit,PTEN del growth,H69AR growth 86K,Fibroblast inh,HCT116 bCat-KO
CC1CCCC(C)N1C(=O)CSc1nnc(-c2c[nH]c3ccccc23)o1 (stereo unspecified),80,84,83,89,76
Cc1ccc(Cl)cc1N1CCN(C(=O)c2cn(C)c(=O)c3c2c2ccccc2n3C)CC1,33,1.3*,3.4*,55,1.4*
Cc1cc(C)c2nc(C(F)(F)F)c(C#N)c(N)c2c1,41,101,40*,95,84
Cc1nc2c(C(=O)NCCC(C)C)c[nH]n2c(=O)c1Cl,x,105,x,x,96
O=S(=O)(c1ccc(S(=O)(=O)N2CCN(C/C=C/c3ccccc3)CC2)cc1)N1CCCC1,70,89,36*,84,65
CCn1ncc(C2=NOC(C(=O)NCc3ccc(Cl)cc3)C2)c1C (stereo unspecified),56,18,37*,67,17
COc1ccc(OCCn2cc(/C(N)=N/O)c3ccccc32)cc1,85,79,58,84,66
COc1ccc(CCN2C(=O)NC(NS(=O)(=O)c3ccc(N)cc3)(C(F)(F)F)C2=O)cc1OC (stereo unspecified),x,105,x,x,95
CC1=CC(C)(C)N(S(=O)(=O)c2ccc(F)cc2)c2ccc(C)cc21,60,14,22*,51,15
COc1cccc(/C=N/Nc2nc3ccccc3n3cnnc23)c1,x,93,x,x,99
Cc1nc2ccc(S(=O)(=O)NC(C(=O)Nc3nc4ccc(Cl)cc4s3)C(C)C)cc2s1 (stereo unspecified),96,54,30*,96,49
N#Cc1ccc2ccn(CC(=O)NCc3ccccc3)c2c1,75,25,36*,92,26
CCOC(=O)c1c(NC(=S)NC(=O)c2ccc(Cn3cc(Cl)cn3)o2)sc2c1CCCCC2,x,6,x,x,2.4*
Clc1ccc(Nc2ncnc3c2cnn3-c2ccccc2)cc1,93,76,95,100,80
Cc1cc(NC(=O)CN2C(=O)NC3(CCCCC3C)C2=O)no1 (stereo unspecified),x,105,x,x,100
O=C1c2cccc3cccc(c23)C(=O)N1CCN1CCN(CC(O)COCc2ccc(Cl)cc2)CC1 (stereo unspecified),x,2.7*,x,x,3.1*
CCCCCn1c(SCC#N)nc2cc(C(=O)NC3CCCCC3)ccc2c1=O,67,x,53,48*,x
Cc1cccc(NC(=O)C2CCCN(S(=O)(=O)c3c(C)nn(C)c3C)C2)n1 (stereo unspecified),96,82,38*,85,78
CC(C)c1cc(NCC2CCCO2)n2c(nc3ccccc32)c1C#N (stereo unspecified),80,79,9.7*,95,83
Fc1ccc(Br)cc1C1C=C(c2cccnc2)Nc2ncnn21 (stereo unspecified),66,30,25*,96,33
CCN(CC)S(=O)(=O)c1ccc2oc(C(=O)NCc3ccc(C)cc3)c(C)c2c1,85,72,38*,88,80
COc1ccc([N+](=O)[O-])cc1C1NN=C(c2ccccc2O)S1 (stereo unspecified),74,69,27*,61,72
CCOC(=O)C1=C(C)OC(N)=C(C#N)C1c1cc2c(cc1Br)OCO2 (stereo unspecified),89,87,30*,92,85
COc1ccc(CNC(=O)C(C#N)c2nc3ccccc3nc2N2CCCC2)cc1 (stereo unspecified),72,55,34*,90,58
N#CCc1nc2c3c4c(sc3ncn2n1)CCCC4,16*,95,93,95,93
SMILES,HUVEC inhibit,PTEN del growth,H69AR growth 86K,Fibroblast inh,HCT116 bCat-KO
CC(=O)c1ccc(NC(=O)C(C)n2nc(-c3ccccc3)c3cc(Cl)ccc32)cc1 (stereo unspecified),x,58,x,x,64
Cc1ccc2nc(C(F)(F)F)c(C#N)c(N)c2c1,x,4,x,x,3.6*
CC(C)CC1(C(=O)NCc2cc(F)cc(C(F)(F)F)c2)C=CCN1C(=O)c1ccccc1 (stereo unspecified),x,73,x,x,90
COc1ccc(OCC(O)Cn2cnc(-c3ccc(Br)cc3)c2)cc1 (stereo unspecified),84,97,39*,99,85
Cc1ccc(S(=O)(=O)N(C)C)cc1NC(=O)CN1C(=O)NC2(CCCc3ccccc32)C1=O (stereo unspecified),x,88,x,x,86
O=C1C(Cl)=C(N2CCN(c3ccccc3[N+](=O)[O-])CC2)C(=O)c2ccccc21,x,1.2*,x,x,0.9*
COc1ccc(-n2nc(C(=O)Nc3ccc(OC)c(OC)c3)c3c4ccccc4n(C)c3c2=O)cc1,30,3.5*,9.2*,77,3.7*
COc1cccc(-c2nnc(SCC3CNC(=O)O3)n2-c2ccc(Cl)cc2)c1 (stereo unspecified),x,91,x,x,96
COc1cccc(N2CC(O)=C(c3nc4ccccc4c(=O)[nH]3)C2=N)c1,62,17,29*,66,18
COCCOC(=O)c1c(C)nc(SCC(=O)Nc2ccc(C)cc2)c(C#N)c1-c1ccco1,77,89,53,88,95
NC(=O)c1cc(-c2ccccc2)nc(N2CCOCC2)n1,57,67,64,71,69
C=CCn1c(SCC(O)Cn2c3ccccc3c3ccccc32)nnc1-c1ccco1 (stereo unspecified),62,78,26*,87,86
COc1ccc(CNC(=O)/C(C#N)=C2\N=C(NC(=O)c3cccs3)c3ccccc32)cc1,x,88,x,x,92
O=C(CSc1nnc(COc2ccc(F)cc2)o1)N1c2ccccc2CCc2ccccc21,109,46,1.9*,84,51
O=C(NCCN1C(=O)S/C(=C\c2ccccc2)C1=O)c1cc(S(=O)(=O)N2CCOCC2)c(Cl)cc1Cl,x,64,x,x,64
Cc1ccc2ccc(C(Nc3ccccn3)c3ccccc3)c(O)c2n1 (stereo unspecified),81,63,28*,75,60
CC(C)CC(=O)Nc1ccc2c3c(cccc13)CC2,x,91,x,x,92
Cc1ccc(C(=O)N/C(=C/C=C\c2ccccc2)C(=O)NCc2ccco2)cc1,x,79,x,x,85
COc1ccc(CCNC(=O)c2cc(-c3cc(C)c(C)cc3O)n[nH]2)cc1OC,94,94,29*,101,94
O=C(COC(=O)c1cc(-c2ccccc2)nc2ccccc12)Nc1ccc2c(c1)OCO2,x,117,x,x,87
COc1ccc(/C=N/n2cc(-c3ccccc3)nc2N)cc1,59,36,18*,82,35
O=C(NCC1CCN(c2ccc(S(=O)(=O)N3CCOCC3)cc2)CC1)c1cccc(Cl)c1,81,78,49,96,76
CCCOc1cccc(C(=O)N(Cc2cccs2)C2CCS(=O)(=O)C2)c1 (stereo unspecified),96,98,100,92,94
COc1cc2c(cc1NC(=O)c1cc(-c3ccccn3)nc3ccccc13)oc1ccccc12,x,5,x,x,6.1*
CCOc1ccc(-n2c(SCC(=O)Nc3cc(C)on3)nc3c([nH]c4ccccc43)c2=O)cc1,87,9,63,76,59
SMILES,HUVEC inhibit,PTEN del growth,H69AR growth 86K,Fibroblast inh,HCT116 bCat-KO
CNC(=O)C1CC(=O)N(CCCc2ccccc2)C(=Nc2ccccc2)S1 (stereo unspecified),78,87,84,87,95
CCC(C)(C)n1nnnc1C(c1cc2ccc(OC)cc2[nH]c1=O)N1CCc2ccccc2C1 (stereo unspecified),75,2.9*,81,76,10
Cc1ccc(S(=O)(=O)N2CCC(C(=O)N/N=C/c3cccnc3)CC2)cc1,x,92,x,x,86
O=C(COC(=O)[C@H](Cc1ccccc1)NC(=O)c1cccs1)NC1CC1,x,101,x,x,97
Cc1nc(SCC#N)c2c3c(sc2n1)CCC3,102,95,95,95,102
c1ccc(-c2nc(N3CCCCC3)nc3ccccc23)cc1,105,77,83,90,75
CCOC(=O)c1nn(-c2ccccc2C)c2nc(-c3ccc(C)cc3)c(C#N)c(=O)n12,x,69,x,x,62

# Source: PubChem (SRMLSC)
